Data: ChEMBL document CHEMBL1955737, “Diarylpyrimidine-dihydrobenzyloxopyrimidine hybrids: new, wide-spectrum anti-HIV-1 agents active at (sub)-nanomolar level” (J Med Chem, 2011)

Experiments:
[1] = test system: Human immunodeficiency virus 1; assay: Antiviral activity against HIV 1 harboring reverse transcriptase Y181C mutant infected in human MT4 cells assessed as inhibition of virus-induced cytopathic effect after 5 days by MTT assay; type: functional, organism-based; conditions: Human immunodeficiency virus 1, MT4, 120 h
In short: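 MT-4 cells (NIH AIDS Reagent Program) infected with the mutant HIV-1 strain in the presence of a range of drug concentrations. Mutant strains were from the MRC Centralised Facility for AIDS Reagents; IRLL98 carries K101Q, Y181C and G190A. Viable cells were counted by MTT colorimetry at day 5 post-infection. […] Values are means of at least two experiments.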

[2] = test system: Human immunodeficiency virus 1; assay: Antiviral activity against HIV 1 harboring reverse transcriptase Y188L mutant infected in human MT4 cells assessed as inhibition of virus-induced cytopathic effect after 5 days by MTT assay; type: functional, organism-based; conditions: Human immunodeficiency virus 1, MT4, 120 h
[3] = test system: Human immunodeficiency virus 1; assay: Resistance ratio of EC50 for HIV 1 harboring reverse transcriptase Y188L mutant infected in human MT4 cells to EC50 for wild type HIV 1 NL4-3 infected in human MT4 cells; type: functional
In short: (§1)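 Fold change is the EC50 against the mutant strain (K103N, Y181C, Y188L or IRLL98) divided by the EC50 against wild-type NL4-3. Both EC50s come from MT-4 cells infected in the presence of a range of drug concentrations, with MTT viability read at day 5. Values are means of at least two experiments.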

[4] = test system: Human immunodeficiency virus 1; assay: Ratio of ID50 for HIV 1 reverse transcriptase Y188L mutant to ID50 for wild type HIV 1 NL4-3 reverse transcriptase
In short: (§2)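 Recombinant HIV-1 RT (wild type or K103N, L100I, Y181I or Y188L), purified to >95%, at 2-4 nM. RNA-dependent DNA polymerase assay with 0.5 μg poly(rA)/oligo(dT) 10:1 (0.3 μM 3'-OH ends) and 10 μM [3H]dTTP in 8% final DMSO. Initial velocities were taken from aliquots sampled every 2 min. […] The ratio is mutant ID50 over wild-type ID50. Means of at least three experiments.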

[5] = test system: Human immunodeficiency virus 1; assay: Resistance ratio of EC50 for HIV 1 harboring reverse transcriptase Y181C mutant infected in human MT4 cells to EC50 for wild type HIV 1 NL4-3 infected in human MT4 cells; type: functional; in short: as §1
[6] = Cytotoxicity against human MT4 cells assessed as cell viability by MTT assay; type: cell-based
[7] = Selectivity index, ratio of CC50 for human MT4 cells to EC50 for HIV 1 NL4-3; type: toxicity, cell-based; conditions: read-out: Ratio CC50/EC50
In short: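 CC50 from mock-infected MT-4 cells and EC50 against HIV-1 NL4-3 in infected MT-4 cells, both by day-5 MTT viability read-out; index computed as CC50/EC50(NL4-3); means of at least two experiments.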

[8] = test system: Human immunodeficiency virus 1; assay: Antiviral activity against HIV 1 harboring reverse transcriptase K103N mutant infected in human MT4 cells assessed as inhibition of virus-induced cytopathic effect after 5 days by MTT assay; type: functional, organism-based; conditions: Human immunodeficiency virus 1, MT4, 120 h
[9] = test system: Human immunodeficiency virus 1; assay: Antiviral activity against wild type HIV 1 NL4-3 infected in human MT4 cells assessed as inhibition of virus-induced cytopathic effect after 5 days by MTT assay; type: functional, organism-based; conditions: Human immunodeficiency virus 1, NL4-3, MT4, 120 h
[10] = test system: Human immunodeficiency virus 1; assay: Ratio of ID50 for HIV 1 reverse transcriptase Y181I mutant to ID50 for wild type HIV 1 NL4-3 reverse transcriptase; in short: as §2
[11] = test system: Human immunodeficiency virus type 1 reverse transcriptase (Human immunodeficiency virus 1), Q72547 [K103N]
[12] = test system: Human immunodeficiency virus 1; assay: Resistance ratio of EC50 for HIV 1 harboring reverse transcriptase K103N mutant infected in human MT4 cells to EC50 for wild type HIV 1 NL4-3 infected in human MT4 cells; type: functional; in short: as §1
[13] = target: Human immunodeficiency virus type 1 reverse transcriptase (Human immunodeficiency virus 1) (UniProt Q72547)
[14] = test system: Human immunodeficiency virus 1; assay: Ratio of ID50 for HIV 1 reverse transcriptase K103N mutant to ID50 for wild type HIV 1 NL4-3 reverse transcriptase; in short: as §2
[15] = test system: Human immunodeficiency virus type 1 reverse transcriptase (Human immunodeficiency virus 1), Q72547 [Y181I]
[16] = test system: Human immunodeficiency virus 1; assay: Ratio of ID50 for HIV 1 reverse transcriptase L100I mutant to ID50 for wild type HIV 1 NL4-3 reverse transcriptase; in short: as §2
[17] = test system: Human immunodeficiency virus type 1 reverse transcriptase (Human immunodeficiency virus 1), Q72547 [L100I]

Row | SMILES | EC50 [1] [nM] | EC50 [2] [nM] | Ratio EC50 [3] | Ratio [4] | Ratio EC50 [5] | CC50 [6] [nM] | selectivity ratio [7] | EC50 [8] [nM] | EC50 [9] [nM] | Ratio [10] | ID50 [11] [nM] | Ratio EC50 [12] | ID50 [13] [nM] | Ratio [14] | ID50 [15] [nM] | Ratio [16] | ID50 [17] [nM]
1 | CC(c1cc(=O)[nH]c(Nc2ccc(C#N)cc2)n1)c1c(F)cccc1F (configuration not stated) | 88 | 653 | 72 | 149 | 10 | > 2840 | > 312 | 56.8 | 9.1 | 438 | 347 | 6 | 28 | 12 | 12300 | – | –
2 | Cc1cnc(Nc2ccc(C#N)cc2)nc1C(C)c1c(F)cccc1F (configuration not stated) | 42.5 | 31.4 | 52 | 43 | 71 | 71400 | 119000 | 51.9 | 0.6 | 725 | 154 | 86 | 6.9 | 22 | 5000 | 19 | 128
3 | Cc1c(Cl)nc(Nc2ccc(C#N)cc2)nc1Cc1c(F)cccc1F | 2540 | > 2700 | – | 371 | 80 | > 2700 | > 125 | 739 | 21.6 | – | 445 | 23 | 17 | 26 | > 40000 | – | –
4 | Cc1c(Cc2c(F)cccc2F)nc(Nc2ccc(C#N)cc2)[nH]c1=O | > 2840 | > 2840 | – | – | – | > 2840 | > 11.6 | 1390 | 244 | – | 21400 | 6 | 200 | 107 | > 80000 | – | –
5 | N#Cc1ccc(Nc2nc(Cc3c(F)cccc3F)cc(=O)[nH]2)cc1 | 344 | > 2500 | – | 1550 | 1 | > 2500 | > 7.3 | 290 | 344 | 70000 | 2600 | 0.8 | 0.8 | 3250 | 56000 | 2000 | 1600
6 | CC(c1ccnc(Nc2ccc(C#N)cc2)n1)c1c(F)cccc1F (configuration not stated) | 44.3 | 100 | 200 | 85 | 89 | 37500 | 75000 | 27.3 | 0.5 | 656 | 248 | 55 | 9 | 28 | 5910 | 74 | 664
7 | N#Cc1ccc(Nc2nc(Cl)cc(Cc3c(F)cccc3F)n2)cc1 | 561 | 1400 | 105 | – | 42 | > 2800 | > 209 | 171 | 13.4 | – | 4360 | 13 | 59 | 74 | > 80000 | – | –
8 | CC(c1cc(Cl)nc(Nc2ccc(C#N)cc2)n1)c1c(F)cccc1F (configuration not stated) | 154 | 836 | 557 | 237 | 102 | > 2700 | > 1800 | 51.2 | 1.5 | 2380 | 286 | 34 | 12 | 24 | 28600 | – | –
9 | Cc1cnc(Nc2ccc(C#N)cc2)nc1Cc1c(F)cccc1F | 358 | 1020 | 308 | – | 108 | > 74300 | > 22500 | 88.3 | 3.3 | – | 262 | 27 | 9 | 29 | > 80000 | 329 | 2960
